≈ marks a conversion by molar mass, not a printed value.

Experiment [1] in a line: Antioxidant activity assessed as inhibition of DPPH radical formation after 30 mins. The class given is functional. In short, it runs like this:
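Test compound at […] mixed 1:1 with […], kept dark at room temperature 30 min, absorbance read at 517 nm. Ascorbic acid as positive control, DMSO as blank. % scavenging taken against a no-compound control. IC50 by linear regression of the dose-response, in mg/mL, mean ± SD of three replicates.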

A short description of experiment [2]: Antioxidant activity in PBS buffer assessed as NO scavenging activity after 90 mins in presence of sodium nitroprusside by Griess assay. The class given is functional. The gist of the method: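 Test compound at […] mixed 1:1 with 10 mM sodium nitroprusside in PBS pH 7.4, held 90 min at room temperature. Equal volume of Griess reagent (1% sulphanilamide, 0.1% naphthyl ethylene diamine in 2.5% […]) added, absorbance at 546 nm. Ascorbic acid as positive control, DMSO as blank. IC50 by linear regression, mg/mL, mean ± SD of three.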

Experiment [3] can be described thus: Antioxidant activity assessed as superoxide dismutase-like activity by measuring inhibition of xanthine oxidase-induced superoxide anion level measured ever 30 secs for 5 mins by NBT reduction assay. In kind it is functional. The gist of the method:
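Kit-based assay at room temperature in cuvettes: reaction buffer, xanthine and NBT, then test compound ([…]), then xanthine oxidase. A550 read every 30 s from 30 s to 5 min 30 s. Rate per minute compared with a negative control gives % inhibition. IC50 from non-linear dose-response, mean ± SEM of three. Ascorbic acid as reference.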

A short description of experiment [4]: Inhibition of soybean 15-LOX using arachidonic acid or linoleic acid as substrate preincubated with enzyme followed by substrate addition up to 5 mins by chromogenic method. On the set-up: species or system Glycine max. The gist of the method: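 Kit-based assay: soybean LOX pre-mixed with test compound ([…], in DMSO), started with arachidonic or linoleic acid, shaken at least 5 min. Chromogen added to stop and develop, absorbance at 490–500 nm. Quercetin as positive control, DMSO as 100% activity, buffer as blank. IC50 from non-linear dose-response of % inhibition.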

In the next experiment the test system is Glycine max. The experiment in a line: Potency index, ratio of quercetin IC50 to compound IC50 for inhibition of soybean 15-LOX.
Experiment [5] can be described thus: Potency index, ratio of ascorbic acid IC50 to compound IC50 for antioxidant activity assessed as superoxide dismutase-like activity by measuring inhibition of xanthine oxidase-induced superoxide anion level. In kind it is functional.
A short description of experiment [6]: Potency index, ratio of ascorbic acid IC50 to compound IC50 for antioxidant activity in PBS buffer assessed as NO scavenging activity. In kind it is functional.
Experiment [7] in a line: Potency index, ratio of ascorbic acid IC50 to compound IC50 for antioxidant activity assessed as inhibition of DPPH radical. The class given is functional.

As to `c1ccc(-c2[nH]c3ccccc3c2C2CC(c3ccncc3)=NN2)cc1` (configuration not stated), the IC50 in experiment [1] worked out at 15.83 µg/mL (≈ 46.8 µM); in experiment [2] it was 20.99 µg/mL; in experiment [3] it was 3.24 µM; in experiment [4] it was 6.54 µM.

With `O=c1c(O)c(-c2ccc(O)c(O)c2)oc2cc(O)cc(O)c12` [QUERCETIN], in experiment [4], the IC50 came out at 6.87 µM.

Turning to `c1ccc(-c2[nH]c3ccccc3c2C2CC(c3ccncc3)=NO2)cc1` (configuration not stated), the IC50 turned out to be 59.94 µg/mL (≈ 177 µM) in experiment [1], 70.5 µg/mL in experiment [2], 1.87 µM in experiment [3] and 4.89 µM in experiment [4].

For `CC(=O)N1N=C(c2ccncc2)CC1c1c(-c2ccccc2)[nH]c2ccccc12` (configuration not stated), the IC50 came to 98.54 µg/mL (≈ 259 µM) in experiment [1], 29.14 µg/mL in experiment [2], 5.47 µM in experiment [3] and 8.74 µM in experiment [4].

As to `O=C(c1ccccc1)N1N=C(c2ccncc2)CC1c1c(-c2ccccc2)[nH]c2ccccc12` (configuration not stated), the concentration for half-maximal inhibition (IC50) in experiment [1] is 107.32 µg/mL (≈ 243 µM); in experiment [2], 52.54 µg/mL; in experiment [3] it was 4.27 µM; in experiment [4], 5.14 µM.

For the molecule `O=C(c1ccccc1)N1N=C(c2cccnc2)CC1c1c(-c2ccccc2)[nH]c2ccccc12` (configuration not stated), the IC50 in experiment [1] was found to be 48.21 µg/mL (≈ 109 µM); in experiment [2], 50.33 µg/mL; in experiment [3] it was 4.62 µM; in experiment [4] it was 7.23 µM.

In the case of `O=C1O[C@H]([C@@H](O)CO)C(O)=C1O` [ASCORBIC ACID], the IC50 in experiment [1] came out at 23.4 µg/mL (≈ 133 µM); in experiment [2], 24.5 µg/mL; in experiment [3], 3.54 µM.

With `c1ccc(-c2[nH]c3ccccc3c2C2CC(c3cccnc3)=NN2)cc1` (configuration not stated), the Ratio IC50 is 1.8 with Glycine max, 2 in experiment [5], 0.7 in experiment [6] and 1.7 in experiment [7]. The half-maximal inhibitory concentration (IC50) is 13.61 µg/mL (≈ 40.2 µM) in experiment [1], 35.01 µg/mL in experiment [2], 1.78 µM in experiment [3] and 3.84 µM in experiment [4].

As to `c1ccc(-c2[nH]c3ccccc3c2C2CC(c3cccs3)=NN2)cc1` (configuration not stated), the IC50 in experiment [1] is 18.3 µg/mL (≈ 53.3 µM); in experiment [2], 24.04 µg/mL; in experiment [3], 6.51 µM; in experiment [4] it was 9.41 µM.

On to `CC(=O)N1N=C(c2cccnc2)CC1c1c(-c2ccccc2)[nH]c2ccccc12` (configuration not stated), for which the IC50 was found to be 37.97 µg/mL (≈ 99.8 µM) in experiment [1], 29.8 µg/mL in experiment [2], 2.57 µM in experiment [3] and 4.56 µM in experiment [4].

In the case of `CN1N=C(c2ccncc2)CC1c1c(-c2ccccc2)[nH]c2ccccc12` (configuration not stated), the IC50 in experiment [1] was 33.1 µg/mL (≈ 93.9 µM); in experiment [2] it was 37.1 µg/mL; in experiment [3], 5.41 µM; in experiment [4], 9.32 µM.

Regarding `c1ccc(-c2[nH]c3ccccc3c2C2CC(c3cccs3)=NO2)cc1` (configuration not stated), the IC50 in experiment [1] was 117.5 µg/mL (≈ 341 µM); in experiment [2], 233.4 µg/mL; in experiment [3], 4.26 µM; in experiment [4] it was 7.51 µM.

In the case of `c1ccc(-c2[nH]c3ccccc3c2C2CC(c3cccnc3)=NO2)cc1` (configuration not stated), the concentration for half-maximal inhibition (IC50) was 60.7 µg/mL (≈ 179 µM) in experiment [1], 116.7 µg/mL in experiment [2], 3.54 µM in experiment [3] and 6.71 µM in experiment [4].

Values taken from ChEMBL document CHEMBL4145485, “Design, synthesis, biological evaluation and docking studies of new 3-(4,5-dihydro-1H-pyrazol/isoxazol-5-yl)-2-phenyl-1H-indole derivatives as potent antioxidants and 15-lipoxygenase inhibitors” (Eur J Med Chem, 2018).
